Results reported in ChEMBL document CHEMBL1124297, “7-Aminoquinolines. A novel class of agents active against herpesviruses” (J Med Chem, 1988).
In brackets after ≈: the same amount, converted by molar mass.

Tests used:
Human alphaherpesvirus 1 [1] = assay: Inhibitory activity against herpes simplex virus type-1 (HSV-1) replication in KB cells; assay type: functional, organism-based; details: Human alphaherpesvirus 1, KB
How it was run: (§1)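 HSV-1 (HF strain)-infected KB cells were treated in duplicate for 20 h with five or six half-log dilutions of compound. The disrupted cultures were serially diluted onto BHK 21/4 cells, and titers were determined by counting macroscopic plaques. I50 came from linear regression of log concentration versus % inhibition of viral replication. Each assay included 10 µg/mL ara-A as positive control, and a set was rejected if ara-A deviated by more than 1.5 SD.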

Human alphaherpesvirus 1 [2] = assay: In vitro therapeutic index as ratio of cytotoxicity to inhibition of viral replication; assay type: organism-based; details: human alphaherpesvirus 1, in vitro; read-out: Therapeutic index
How it was run: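 Ratio of the cytotoxicity I50 to the HSV-1 replication I50, rounded to the nearest whole number. Cytotoxicity I50 was the mean of four I50 values (Lowry protein, 3H-amino acid uptake, diphenylamine DNA, [3H]thymidine uptake) in uninfected KB cells after 20 h. Replication I50 was from plaque titers of infected KB cultures after 20 h.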

KB (Homo sapiens) = assay: In vitro cytotoxicity in uninfected KB cells; Low drug solubility
Human alphaherpesvirus 1 [3] = assay: Inhibitory activity against herpes simplex virus type-1 (HSV-1) replication in infected KB cells; assay type: functional, organism-based; details: Human alphaherpesvirus 1, KB; how it was run: as §1

SMILES	IC50 (Human alphaherpesvirus 1 [1])	IC50 (Human alphaherpesvirus 1 [3])	selectivity ratio (Human alphaherpesvirus 1 [2])	IC50 (KB (Homo sapiens))
CC(=O)Nc1ccc2c(C)cc(Cl)nc2c1	21 µg/mL (≈ 89.5 µM)	–	4	–
CNc1cc(C)nc2cc(N(C)C)ccc12	6 µg/mL (≈ 27.9 µM)	–	2	–
CN(C)c1ccc2c(N(C)C)cc(N(C)C)nc2c1	5 µg/mL (≈ 19.4 µM)	–	4	–
Nc1ncnc2c1ncn2[C@@H]1O[C@H](CO)[C@@H](O)[C@@H]1O [VIDARABINE]	5.6 µg/mL (≈ 21 µM)	–	7	–
Cc1cc(Cl)c2ccc(N(C)C)cc2n1	7 µg/mL (≈ 31.7 µM)	–	3	–
Cc1cc(N(C)C)c2ccc(N(C)C)cc2n1	9 µg/mL (≈ 39.2 µM)	–	2	–
Cc1c(Cl)nc2cc(N(C)C)ccc2c1Cl	13 µg/mL (≈ 51 µM)	–	2	> 32 µg/mL
CCN(CC)CCCC(C)Nc1ccnc2cc(Cl)ccc12 (stereo not given) [CHLOROQUINE]	27 µg/mL (≈ 84.4 µM)	–	3	–
Nc1nc2c(ncn2COCCO)c(=O)[nH]1 [ACYCLOVIR]	2.6 µg/mL (≈ 11.5 µM)	–	> 38	–
Cc1c(N(C)C)nc2cc(N(C)C)ccc2c1Cl	49 µg/mL (≈ 186 µM)	–	–	> 32 µg/mL
CC(=O)Nc1ccc2c(C)ccnc2c1	31 µg/mL (≈ 155 µM)	–	7	–
CC(=O)Nc1ccc2c(C)cc(N)nc2c1	10 µg/mL (≈ 46.5 µM)	–	3	–
Cc1cn([C@@H]2O[C@H](CO)[C@@H](O)[C@@H]2O)c(=O)[nH]c1=O	0.6 µg/mL (≈ 2.32 µM)	–	833	–
CCC(=O)C(CCCCCCOc1ccc(OC)cc1Cl)C(=O)CC [ARILDONE]	11 µg/mL (≈ 29.8 µM)	–	7	–
O=C(O)P(=O)(O)O [FOSCARNET]	189 µg/mL (≈ 1500 µM)	–	8	–
Cc1cc(O)c2ccc(N(C)C)cc2n1	23 µg/mL (≈ 114 µM)	–	19	–
Cc1c(O)nc2cc(N(C)C)ccc2c1O	–	29 µg/mL (≈ 133 µM)	3	–

Second part, led by results:

IC50 (Human alphaherpesvirus 1 [1])	IC50 (Human alphaherpesvirus 1 [3])	SMILES	selectivity ratio (Human alphaherpesvirus 1 [2])	IC50 (KB (Homo sapiens))
30 µg/mL (≈ 159 µM)	–	CN(C)c1ccc2ccc(O)nc2c1	5	–
53 µg/mL (≈ 275 µM)	–	Cc1cc(Cl)nc2cc(N)ccc12	3	–
7.6 µg/mL (≈ 40.8 µM)	–	Cc1cnc2cc(N(C)C)ccc2c1	9	–
6 µg/mL (≈ 29.8 µM)	–	Cc1cc(N(C)C)nc2cc(N)ccc12	2	–
18 µg/mL (≈ 74 µM)	–	CC(=O)Nc1ccc2c(C)cc(N(C)C)nc2c1	6	–
11 µg/mL (≈ 54.7 µM)	–	CNc1ccc2ccc(N(C)C)cc2n1	2	–
4 µg/mL (≈ 23.1 µM)	–	Cc1cc(N)nc2cc(N)ccc12	7	–
2 µg/mL (≈ 10.7 µM)	–	CN(C)c1ccc2ccc(N)nc2c1	5	–
51 µg/mL (≈ 272 µM)	–	CN(C)c1ccc2ccc(N)cc2n1	3	–
6 µg/mL (≈ 27.9 µM)	–	CN(C)c1ccc2ccc(N(C)C)nc2c1	3	–
4.5 µg/mL (≈ 24.2 µM)	–	Cc1ccc2ccc(N(C)C)cc2n1	9	–
40 µg/mL (≈ 253 µM)	–	Cc1ccnc2cc(N)ccc12	2	–
10 µg/mL (≈ 62.8 µM)	–	Nc1ccc2ccc(N)nc2c1	–	–
